Values after ≈ are worked out from the molar mass of the structure shown. Counter-ions that a name gives are not always drawn. Active and inactive are the calls of the source. No cut-off for these calls is given here.
How the values were obtained:
[1] = (§1) Cytotoxicity against human HEK293 cells assessed as cell viability after 48 hrs by XTT based calorimetric assay; settings: HEK293 cells, read-out: LC50
Method in brief: (§2)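 Cells seeded at 5,000/well in DMEM with 10% FBS and 1% glutamine at 37 °C, 5% CO₂; after overnight culture, graded aminoglycoside concentrations added for a further 48 hr. XTT viability read-out with 3 hr incubation by optical density, viability expressed relative to untreated cultures; LC50 fitted from concentration-response curves of at least three independent experiments.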

[2] = Selectivity ratio of IC50 for ribosome-mediated protein synthesis in rabbit reticulocytes to IC50 for ribosome S30 subunit-mediated protein synthesis in Escherichia coli
Ribosome [3] = assay: Inhibition of ribosome-mediated translation of IDUA Q70X nonsense mutant gene expressed in rabbit reticulocytes harboring p2luc plasmid after 16 hrs by dual luciferase reporter gene assay; type: subcellular; parameters: scale not given: the % may be the effect or the level left
Ribosome [4] = assay: Inhibition of ribosome-mediated translation of PCDH15 R3X nonsense mutant gene expressed in rabbit reticulocytes harboring p2luc plasmid after 16 hrs by dual luciferase reporter gene assay; type: subcellular; parameters: scale not given: the % may be the effect or the level left
[5] = Inhibition of ribosome S30 subunit-mediated protein synthesis in Escherichia coli after 60 mins by coupled transcription/translation assay
Method in brief: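 Prokaryotic coupled transcription/translation with a luciferase read-out. Varied aminoglycoside concentrations were incubated with the 10 µl reaction at 37°C for 60 min, then ice-cooled 5 min. Samples were diluted in tris-phosphate (25 mM, pH 7.8), DTT, CDTA, glycerol, Triton X-100 and BSA, and luminescence was read on adding luciferase reagent. IC50 was fitted from at least three independent experiments.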

Ribosome [6] = assay: Inhibition of ribosome-mediated translation of DMD R3381X nonsense mutant gene expressed in rabbit reticulocytes harboring p2luc plasmid after 16 hrs by dual luciferase reporter gene assay; type: subcellular; parameters: scale not given: the % may be the effect or the level left
Ribosome [7] = assay: Inhibition of ribosome-mediated translation of PCDH15 R245X nonsense mutant gene expressed in rabbit reticulocytes harboring p2luc plasmid after 16 hrs by dual luciferase reporter gene assay; type: subcellular; parameters: scale not given: the % may be the effect or the level left
Ribosome [8] = assay: Inhibition of ribosome-mediated translation of CFTR W1282X nonsense mutant gene expressed in rabbit reticulocytes harboring p2luc plasmid after 16 hrs by dual luciferase reporter gene assay; type: subcellular; parameters: scale not given: the % may be the effect or the level left
Ribosome [9] = assay: Inhibition of ribosome-mediated translation of CFTR G542X nonsense mutant gene expressed in rabbit reticulocytes harboring p2luc plasmid after 16 hrs by dual luciferase reporter gene assay; type: subcellular; parameters: scale not given: the % may be the effect or the level left
Ribosome [10] = assay: Inhibition of ribosome-mediated protein synthesis in rabbit reticulocytes after 60 mins by coupled transcription/translation assay; type: subcellular, Oryctolagus cuniculus
Method in brief: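 Eukaryotic inhibition used the TNT T7 Quick coupled transcription/translation system with T7 control luciferase DNA. Varied aminoglycoside concentrations were incubated with the 10 µl reaction at 30 °C for 60 min and ice-cooled 5 min. Samples were diluted in the same buffer and luminescence was read on adding luciferase reagent. IC50 was fitted from at least three independent experiments.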

Escherichia coli = assay: Antibacterial activity against Escherichia coli R477/100 by microdilution method; type: functional
HeLa = assay: Ratio of compound IC50 to gentamicin IC50 for inhibition of mitochondrial ribosome- protein synthesis in human HeLa cells; type: subcellular
HEK293 = assay: as §1; settings: hek293, 48 h, read-out: LC50 (the source's name); method in brief: as §2
[11] = target: mitochondrial ribosome (Homo sapiens); assay: Inhibition of mitochondrial ribosome-mediated protein synthesis in human HeLa cells assessed as {35S]methionine incorporation by autoradiography
Bacillus subtilis = assay: Antibacterial activity against Bacillus subtilis ATCC-6633 by double-microdilution method; type: functional, organism-based
HFF = assay: Cytotoxicity against human HFF cells assessed as cell viability after 48 hrs by XTT based calorimetric assay relative to control; method in brief: as §2

Compound | CC50 at 48 h [1] | Ratio IC50 [2] | Activity (Ribosome [3]) | Activity (Ribosome [4]) | IC50 [5] | Activity (Ribosome [6]) | Activity (Ribosome [7]) | Activity (Ribosome [8]) | Activity (Ribosome [9]) | IC50 (Ribosome [10]) | MIC (Escherichia coli) | Ratio IC50 (HeLa) | CC50 (HEK293) | IC50 [11] | Activity (Bacillus subtilis) | Activity (HFF)
C[C@@H](O)[C@H]1O[C@H](O[C@H]2[C@H](O[C@@H]3O[C@H](CN)[C@@H](O)[C@H]3O)[C@@H](O)[C@H](N)C[C@@H]2N)[C@H](N)[C@@H](O)[C@@H]1O | 22200 µM | 15 | 20% | 20% | 1.1 µM | 20% | 20% | 20% | 20% | – | – | – | – | – | – | –
C[C@H](N)[C@H]1O[C@@H](O[C@@H]2[C@@H](O)[C@H](NC(=O)[C@@H](O)CCN)C[C@H](N)[C@H]2O[C@H]2O[C@H](CO)[C@@H](O)[C@H](O)[C@H]2N)[C@H](O)[C@@H]1O | – | 2.3 | – | – | 2.3 µM | – | – | – | – | 5.2 µM | 1070 µM (≈ 608 µg/mL) | – | – | – | – | –
C[C@@H](N)[C@H]1O[C@@H](O[C@@H]2[C@@H](O)[C@H](NC(=O)[C@@H](O)CCN)C[C@H](N)[C@H]2O[C@H]2O[C@H](CO)[C@@H](O)[C@H](O)[C@H]2N)[C@H](O)[C@@H]1O | – | 5.7 | – | – | 0.8 µM | – | – | – | – | 4.6 µM | 1060 µM (≈ 602 µg/mL) | – | – | – | – | –
C[C@H](N)[C@H]1O[C@@H](O[C@@H]2[C@@H](O)[C@H](NC(=O)[C@@H](O)CCN)C[C@H](N)[C@H]2O[C@H]2O[C@H]([C@@H](C)O)[C@@H](O)[C@H](O)[C@H]2N)[C@H](O)[C@@H]1O | 5100 µM | 0.4 | – | – | 1.8 µM | – | – | – | – | 0.7 µM | 384 µM (≈ 224 µg/mL) | – | – | – | – | –
NCC[C@H](O)C(=O)N[C@@H]1C[C@H](N)[C@@H](O[C@H]2O[C@H](CO)[C@@H](O)[C@H](O)[C@H]2N)[C@H](O[C@@H]2O[C@H](CN)[C@@H](O)[C@H]2O)[C@H]1O | 5500 µM | 151 | – | – | 0.2 µM | – | – | – | – | 24 µM | 588 µM (≈ 327 µg/mL) | 19 | – | – | – | –
NC[C@@H]1O[C@H](O[C@H]2[C@@H](O)[C@H](O[C@@H]3[C@@H](O)[C@H](N)C[C@H](N)[C@H]3O[C@H]3O[C@H](CO)[C@@H](O)[C@H](O)[C@H]3N)O[C@@H]2CO)[C@H](N)[C@@H](O)[C@@H]1O [PAROMOMYCIN SULFATE] | – | 1120 | – | – | 0.05 µM | – | – | – | – | 57 µM | 22 µM | – | – | – | – | –
C[C@@H](N)[C@H]1O[C@@H](O[C@@H]2[C@@H](O)[C@H](N)C[C@H](N)[C@H]2O[C@H]2O[C@H]([C@@H](C)O)[C@@H](O)[C@H](O)[C@H]2N)[C@H](O)[C@@H]1O | 16500 µM | 4.3 | 20% | 20% | 1.9 µM | 20% | 20% | 20% | 20% | 8 µM | 1540 µM (≈ 741 µg/mL) | – | – | – | – | –
C[C@@H](N)[C@H]1O[C@@H](O[C@@H]2[C@@H](O)[C@H](N)C[C@H](N)[C@H]2O[C@H]2O[C@H](CO)[C@@H](O)[C@H](O)[C@H]2N)[C@H](O)[C@@H]1O | – | 13 | – | – | 2.1 µM | – | – | – | – | 28 µM | 4990 µM (≈ 2340 µg/mL) | – | – | – | – | –
GENTAMICIN SULFATE [listing 1 of 2 here] | – | – | – | – | – | – | – | – | – | 62 µM | – | – | 2500 µM | 26 µM | – | –
C[C@@H](N)[C@H]1O[C@@H](O[C@@H]2[C@@H](O)[C@H](NC(=O)[C@@H](O)CCN)C[C@H](N)[C@H]2O[C@H]2O[C@H]([C@@H](C)O)[C@@H](O)[C@H](O)[C@H]2N)[C@H](O)[C@@H]1O | 5400 µM | 0.5 | Dose-dependent effect | – | 1.8 µM | – | – | – | – | 0.9 µM | 384 µM (≈ 224 µg/mL) | – | – | – | – | –
C[C@H](N)[C@H]1O[C@@H](O[C@@H]2[C@@H](O)[C@H](N)C[C@H](N)[C@H]2O[C@H]2O[C@H]([C@@H](C)O)[C@@H](O)[C@H](O)[C@H]2N)[C@H](O)[C@@H]1O | 5400 µM | 1.3 | 50% | 50% | 1.1 µM | 50% | 50% | 50% | 50% | 1.5 µM | 768 µM (≈ 371 µg/mL) | – | – | – | – | –
C[C@H](N)[C@H]1O[C@@H](O[C@@H]2[C@@H](O)[C@H](N)C[C@H](N)[C@H]2O[C@H]2O[C@H](CO)[C@@H](O)[C@H](O)[C@H]2N)[C@H](O)[C@@H]1O | – | 7.9 | – | – | 2 µM | – | – | – | – | 16 µM | 2660 µM (≈ 1250 µg/mL) | – | – | – | – | –
CN[C@@H]1[C@@H](O)[C@@H](O[C@@H]2[C@@H](O)[C@H](O[C@H]3O[C@H]([C@@H](C)O)[C@@H](O)[C@H](O)[C@H]3N)[C@@H](N)C[C@H]2N)OC[C@]1(C)O.O=S(=O)(O)O [GENETICIN SULFATE SALT] | – | – | – | – | 0.01 µM | – | – | – | – | 2 µM | 9 µM | – | – | – | Active | Non-toxic
NC[C@H]1O[C@@H](O[C@@H]2[C@@H](O)[C@H](N)C[C@H](N)[C@H]2O[C@H]2O[C@H](CO)[C@@H](O)[C@H](O)[C@H]2N)[C@H](O)[C@@H]1O | 21900 µM | 68 | – | – | 0.5 µM | – | – | – | – | 31 µM | 790 µM (≈ 359 µg/mL) | – | – | – | – | –
C[C@@H](O)[C@H]1O[C@H](O[C@H]2[C@H](O[C@@H]3O[C@H](CN)[C@@H](O)[C@H]3O)[C@@H](O)[C@H](NC(=O)[C@@H](O)CCN)C[C@@H]2N)[C@H](N)[C@@H](O)[C@@H]1O | 5800 µM | 2.9 | 50% | 50% | 1 µM | 50% | 50% | 50% | 50% | 2.8 µM | 556 µM (≈ 317 µg/mL) | – | – | – | – | –
GENTAMICIN SULFATE [listing 2 of 2 here] | – | 2210 | 20% | 20% | – | 20% | 20% | 20% | 20% | – | 6 µM | – | – | – | Active | –

From ChEMBL document CHEMBL2203148, “Increased selectivity toward cytoplasmic versus mitochondrial ribosome confers improved efficiency of synthetic aminoglycosides in fixing damaged genes: a strategy for treatment of genetic diseases caused by nonsense mutations” (J Med Chem, 2012)
